Experimental data from different studies.
Lines come from different studies, so protocols differ.

The Cmax of `CC(C)[C@]12O[C@H]1[C@@H]1O[C@]13[C@]1(O[C@H]1C[C@H]1C4=C(CC[C@@]13C)C(=O)OC4)[C@@H]2O` is reported as 1290 ng/mL (SCID mouse; plasma; intravenous; 0.6 mg/kg).
For `CC(C)=CCC[C@](C)(O[C@@H]1O[C@H](CO)[C@@H](O)[C@H](O)[C@H]1O)[C@H]1CC[C@]2(C)[C@@H]1[C@H](O)C[C@@H]1[C@@]3(C)CC[C@H](O)C(C)(C)[C@@H]3CC[C@]12C`, the Cmax was 107 ng/mL (mouse; plasma; oral; 10 mg/kg).
The Cmax of `C[C@@H](O)[C@@H]1NC(=O)CNC(=O)[C@H](Cc2c[nH]cn2)NC(=O)[C@H](Cc2c[nH]c3ccccc23)NC(=O)[C@H](CC(N)=O)NC(=O)CNC(=O)C[C@@H](C(=O)N[C@@H](Cc2c[nH]c3ccccc23)C(=O)N[C@@H](Cc2ccccc2)C(=O)N[C@@H](Cc2ccccc2)C(=O)N[C@@H](CC(N)=O)C(=O)N[C@@H](Cc2ccc(O)cc2)C(=O)N[C@@H](Cc2ccc(O)cc2)C(=O)N[C@@H](Cc2c[nH]c3ccccc23)C(=O)O)NC(=O)[C@@H]2CCCN2C(=O)[C@H](CO)NC1=O` is reported as 11400 ng/mL (mouse; plasma; intravenous; 3 mg/kg).
The Cmax of `N=C(N)NCCC[C@H](NC(=O)[C@H](Cc1ccccc1)NC(=O)[C@H](CCC(N)=O)NC(=O)OCc1ccccc1)C(=O)c1nccs1` is reported as 3460 ng/mL (female C57BL/6 mouse; plasma; intravenous; 5 mg/kg).
`Cc1[nH]c(C)c(S(=O)(=O)Nc2ccc(S(F)(F)(F)(F)F)cc2)c1C(=O)N1CCC(F)(F)C1` gave a Cmax of 31 µM (mouse; plasma; intraperitoneal; 40 mg/kg).
The Cmax of `COc1cc(C(=O)c2nc(-c3cccc4[nH]ccc34)c[nH]2)cc(OC)c1OC` is reported as 1870 ng/mL (male CD-1 mouse; plasma; intraperitoneal; 15 mg/kg).
`O=C1CCC(N2Cc3c(ccc4c3OCC43CCN(Cc4ccccc4)CC3)C2=O)C(=O)N1` (centres unmarked) has a Cmax of 299 ng/mL (male CD-1 mouse; plasma; intravenous; 1 mg/kg).
`CCOC(=O)c1c(NC(=O)CNC(C)C)sc2c1CCCCC2` gave a Cmax of 15800 ng/g (male mouse; brain; intraperitoneal; 100 mg/kg; single dose).
